Data taken from ChEMBL document CHEMBL1154899, “Synthesis and biological evaluation of caffeic acid 3,4-dihydroxyphenethyl ester” (J Nat Prod, 2010).
Converted amounts (≈) assume the structure as drawn.

Legend:
Type in all cases: functional
SF-539 = experiment: Antiproliferative activity against human SF539 cells assessed as cell growth at 50 uM by SRB assay; conditions: read-out: Activity
COLO 205 = experiment: Antiproliferative activity against human COLO205 cells assessed as cell growth at 0.5 uM by SRB assay; conditions: read-out: Activity
OVCAR-3 [1] = experiment: Antiproliferative activity against human OVCAR-3 cells by SRB assay
OVCAR-3 [2] = experiment: Antiproliferative activity against human OVCAR-3 cells assessed as cell growth at 50 uM by SRB assay; conditions: read-out: Activity
A549 [3] = experiment: Antiproliferative activity against human A549 cells assessed as cell growth at 500 uM by SRB assay; conditions: read-out: Activity
A498 = experiment: Antiproliferative activity against human A498 cells assessed as cell growth at 5 uM by SRB assay; conditions: read-out: Activity
CCRF-CEM = experiment: Antiproliferative activity against human CCRF-CEM cells assessed as cell growth at 50 uM by SRB assay; conditions: read-out: Activity
[4] = Antiproliferative activity against human Hs 578T cells assessed as cell growth at 500 uM by SRB assay; conditions: read-out: Activity
NCI-H226 [5] = experiment: Antiproliferative activity against human NCI-H226 cells assessed as cell growth at 0.5 uM by SRB assay; conditions: read-out: Activity
CAKI-1 = experiment: Antiproliferative activity against human Caki1 cells assessed as cell growth at 0.5 uM by SRB assay; conditions: read-out: Activity
EKVX = experiment: Antiproliferative activity against human EKVX cells by SRB assay
HCC 2998 = experiment: Antiproliferative activity against human HCC2998 cells assessed as cell growth at 0.5 uM by SRB assay; conditions: read-out: Activity
HOP-62 = experiment: Antiproliferative activity against human HOP62 cells assessed as cell growth at 500 uM by SRB assay; conditions: read-out: Activity
MDA-MB-435 = experiment: Antiproliferative activity against human MDA-MB-435 cells by SRB assay
SW-620 [6] = experiment: Antiproliferative activity against human SW620 cells assessed as cell growth at 5 mM by SRB assay; conditions: read-out: Activity
SF-268 = experiment: Antiproliferative activity against human SF268 cells assessed as cell growth at 0.5 uM by SRB assay; conditions: read-out: Activity
OVCAR-8 [7] = experiment: Antiproliferative activity against human OVCAR8 cells assessed as cell growth at 0.5 uM by SRB assay; conditions: read-out: Activity
[8] = tested on: Radical scavenging activity; experiment: Antioxidant activity assessed as DPPH radical scavenging activity after 20 mins
Procedure, shortened: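 Test solution at several concentrations (100 µL) mixed with 900 µL of 0.04 mg/mL DPPH in methanol, held 20 min at room temperature, absorbance read at 517 nm. Inhibition % = [(Ac − As)/Ac] × 100, with a blank holding 100 µL methanol in place of sample. Inhibition plotted against concentration; EC50 (mean ± SD) from linear regression of three determinations.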

OVCAR-8 [9] = experiment: Antiproliferative activity against human OVCAR8 cells assessed as cell growth at 500 uM by SRB assay; conditions: read-out: Activity
BT-549 = experiment: Antiproliferative activity against human BT549 cells by SRB assay
NCI-H322M = experiment: Antiproliferative activity against human NCI-H322M cells assessed as cell growth at 0.5 uM by SRB assay; conditions: read-out: Activity
786-0 = experiment: Antiproliferative activity against human 786-0 cells assessed as cell growth at 50 uM by SRB assay; conditions: read-out: Activity
SW-620 [10] = experiment: Antiproliferative activity against human SW620 cells assessed as cell growth at 50 uM by SRB assay; conditions: read-out: Activity
KM12 = experiment: Antiproliferative activity against human KM12 cells assessed as cell growth at 0.5 uM by SRB assay; conditions: read-out: Activity
SK-OV-3 = experiment: Antiproliferative activity against human SKOV3 cells by SRB assay
T47D = experiment: Antiproliferative activity against human T47D cells by SRB assay
[11] = Antiproliferative activity against human […] cells assessed as cell growth at 50 uM by SRB assay; conditions: read-out: Activity
LOX IMVI [12] = experiment: Antiproliferative activity against human LOXIMVI cells assessed as cell growth at 50 uM by SRB assay; conditions: read-out: Activity
HL-60(TB) = experiment: Antiproliferative activity against human HL-60(TB) cells assessed as cell growth at 5 uM by SRB assay; conditions: read-out: Activity
OVCAR-5 = experiment: Antiproliferative activity against human OVCAR5 cells at 5 mM by SRB assay
NCI-H23 = experiment: Antiproliferative activity against human NCI-H23 cells by SRB assay
LOX IMVI [13] = experiment: Antiproliferative activity against human LOXIMVI cells assessed as cell growth at 0.5 uM by SRB assay; conditions: read-out: Activity
SK-MEL-28 = experiment: Antiproliferative activity against human SK-MEL-28 cells by SRB assay
NCI-H460 = experiment: Antiproliferative activity against human NCI-H460 cells assessed as cell growth at 50 uM by SRB assay; conditions: read-out: Activity
NCI-H226 [14] = experiment: Antiproliferative activity against human NCI-H226 cells by SRB assay
A549 [15] = experiment: Antiproliferative activity against human A549 cells by SRB assay
[16] = read-out: LC50 (the source's name)
[17] = read-out: pLC50 (the source's name) (converted)

## O=C(/C=C/c1ccc(O)c(O)c1)OCCc1ccc(O)c(O)c1
SF-539
  growth at 50 µM: 89%
COLO 205
  growth at 0.5 µM: 99%
OVCAR-3 [1]; read-out: GI50
  GI50: 5.17 µM
OVCAR-3 [1]; [16]
  CC50: > 50 µM
OVCAR-3 [1]; read-out: TGI
  TGI: > 50 µM
OVCAR-3 [1]; read-out: pGI50 (converted)
  GI50: 5.13 µM
OVCAR-3 [1]; [17]
  CC50: > 50.1 µM
OVCAR-3 [1]; read-out: pTGI
  TGI: > 50.1 µM
OVCAR-3 [2]
  growth at 50 µM: 90%
A549 [3]
  growth at 500 µM: 96%
A498
  growth at 5 µM: 81%
CCRF-CEM
  growth at 50 µM: 60%
[4]
  growth at 500 µM: 67%
NCI-H226 [5]
  growth at 0.5 µM: 97%
CAKI-1
  growth at 0.5 µM: 82%
EKVX; read-out: GI50
  GI50: 14.9 µM
EKVX; [16]
  CC50: > 50 µM
EKVX; read-out: TGI
  TGI: > 50 µM
EKVX; read-out: pGI50 (converted)
  GI50: 14.8 µM
EKVX; [17]
  CC50: > 50.1 µM
EKVX; read-out: pTGI
  TGI: > 50.1 µM
HCC 2998
  growth at 0.5 µM: 93%
HOP-62
  growth at 500 µM: 95%
MDA-MB-435; read-out: GI50
  GI50: 4.01 µM
MDA-MB-435; [16]
  CC50: > 50 µM
MDA-MB-435; read-out: TGI
  TGI: > 50 µM
MDA-MB-435; read-out: pGI50 (converted)
  GI50: 3.98 µM
MDA-MB-435; [17]
  CC50: > 50.1 µM
MDA-MB-435; read-out: pTGI
  TGI: > 50.1 µM
SW-620 [6]
  growth at 5000 µM: 19%
SF-268
  growth at 0.5 µM: 94%
OVCAR-8 [7]
  growth at 0.5 µM: 78%
[8]
  EC50: 4.7 µg/mL (≈ 14.9 µM)
OVCAR-8 [9]
  growth at 500 µM: 64%
BT-549; read-out: GI50
  GI50: 8.67 µM
BT-549; [16]
  CC50: > 50 µM
BT-549; read-out: TGI
  TGI: > 50 µM
BT-549; read-out: pGI50 (converted)
  GI50: 8.32 µM
BT-549; [17]
  CC50: > 50.1 µM
BT-549; read-out: pTGI
  TGI: > 50.1 µM
NCI-H322M
  growth at 0.5 µM: 90%
786-0
  growth at 50 µM: 94%
SW-620 [10]
  growth at 50 µM: 98%
KM12
  growth at 0.5 µM: 97%
SK-OV-3; read-out: GI50
  GI50: 13.7 µM
SK-OV-3; [16]
  CC50: > 50 µM
SK-OV-3; read-out: TGI
  TGI: > 50 µM
SK-OV-3; read-out: pGI50 (converted)
  GI50: 13.2 µM
SK-OV-3; [17]
  CC50: > 50.1 µM
SK-OV-3; read-out: pTGI
  TGI: > 50.1 µM
T47D; read-out: GI50
  GI50: 11.3 µM
T47D; [16]
  CC50: > 50 µM
T47D; read-out: TGI
  TGI: > 50 µM
T47D; read-out: pGI50 (converted)
  GI50: 11.2 µM
T47D; [17]
  CC50: > 50.1 µM
T47D; read-out: pTGI
  TGI: > 50.1 µM
[11]
  growth at 50 µM: 54%
LOX IMVI [12]
  growth at 50 µM: 98%
HL-60(TB)
  growth at 5 µM: 85%
OVCAR-5
  Activity: 51%
NCI-H23; read-out: GI50
  GI50: 11.6 µM
NCI-H23; [16]
  CC50: > 50 µM
NCI-H23; read-out: TGI
  TGI: > 50 µM
NCI-H23; read-out: pGI50 (converted)
  GI50: 11.5 µM
NCI-H23; [17]
  CC50: > 50.1 µM
NCI-H23; read-out: pTGI
  TGI: > 50.1 µM
LOX IMVI [13]
  growth at 0.5 µM: 92%
SK-MEL-28; read-out: GI50
  GI50: 6.51 µM
SK-MEL-28; [16]
  CC50: > 50 µM
SK-MEL-28; read-out: TGI
  TGI: > 50 µM
SK-MEL-28; read-out: pGI50 (converted)
  GI50: 6.46 µM
SK-MEL-28; [17]
  CC50: > 50.1 µM
SK-MEL-28; read-out: pTGI
  TGI: > 50.1 µM
NCI-H460
  growth at 50 µM: 100%
NCI-H226 [14]; read-out: GI50
  GI50: 13.3 µM
NCI-H226 [14]; [16]
  CC50: > 50 µM
NCI-H226 [14]; read-out: TGI
  TGI: > 50 µM
NCI-H226 [14]; read-out: pGI50 (converted)
  GI50: 13.5 µM
NCI-H226 [14]; [17]
  CC50: > 50.1 µM
NCI-H226 [14]; read-out: pTGI
  TGI: > 50.1 µM
A549 [15]; read-out: GI50
  GI50: 17.7 µM
A549 [15]; [16]
  CC50: > 50 µM
A549 [15]; read-out: TGI
  TGI: > 50 µM
A549 [15]; read-out: pGI50 (converted)
  GI50: 17.8 µM
A549 [15]; [17]
  CC50: > 50.1 µM
A549 [15]; read-out: pTGI
  TGI: > 50.1 µM
